Test results: ChEMBL document CHEMBL3286210, “Discovery of 3-aryl-3-ethoxypropanoic acids as orally active GPR40 agonists” (Bioorg Med Chem Lett, 2014)
Active and inactive are the calls of the source. No cut-off for these calls is given here.

What was measured:
[1] = molecular target: Free fatty acid receptor 1 (Rattus norvegicus, UniProt Q8K3T4); experiment: Agonist activity at rat GPR40 expressed in CHO cells by calcium flux assay; type: functional, cell-based
How it was run: (§1)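 Intracellular calcium flux read in CHO cells transfected with GPR40; values are means of two or three independent experiments.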

[2] = Lipophilicity, log D of the compound at pH 7.4; type: physicochemical; details: buffer
[3] = molecular target: Free fatty acid receptor 1 (Homo sapiens, UniProt O14842); experiment: Agonist activity at human GPR40 expressed in CHO cells by calcium flux assay; type: functional, cell-based; how it was run: as §1
Homo sapiens = species on record: Homo sapiens; experiment: Inhibition of mitochondrial respiratory chain complex 1 (unknown origin) at 100 uM
How it was run: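 Compound tested at 100 μM. Read-out is percent inhibition of mitochondrial respiratory chain complex 1.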

MIN6 = experiment: Insulinotropic effect in mouse MIN6 cells in presence of 25 mM glucose; type: functional, cell-based
How it was run: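 MIN6 mouse insulinoma cells exposed to compound from 0.001 to 10 µM with 25 mM glucose; insulin secreted into medium measured; mean ± S.E. of 4 wells.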

[4] = AUC in F344 rat at 3 mg/kg, po; type: ADME, organism-based; set-up: dose 3 mg/kg, route oral; details: plasma
[5] = AUC in diabetic Zucker fatty rat model measured during OGTT at 10 mg/kg, po administered 30 mins prior to glucose challenge; type: ADME, organism-based; set-up: dose 10 mg/kg, route oral; details: in vivo
How it was run: (§2)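 9-week-old Zucker fatty rats were fasted overnight and given vehicle or compound orally 30 min before an oral glucose tolerance test with a 2 g/kg glucose challenge. Blood was sampled during the OGTT, and plasma exposure was reported as Cmax (µg/ml) and AUC (µg h/ml).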

[6] = Volume of distribution at steady state in F344 rat at 2 mg/kg, iv; type: ADME, organism-based; set-up: dose 2 mg/kg, route intravenous; details: in vivo, read-out: Vdss
How it was run: (§3)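 F344 rats, single iv dose of 2 mg/kg, plasma pharmacokinetic parameters determined.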

[7] = Half life in F344 rat at 2 mg/kg, iv; type: ADME, organism-based; set-up: dose 2 mg/kg, route intravenous; details: in vivo; how it was run: as §3
[8] = Cmax in diabetic Zucker fatty rat model measured during OGTT at 10 mg/kg, po administered 30 mins prior to glucose challenge; type: ADME, organism-based; set-up: dose 10 mg/kg, route oral; details: in vivo
How it was run: (§4)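 Plasma exposure (Cmax, AUC) measured during OGTT in overnight-fasted Zucker fatty rats dosed orally 30 min before a 2 g/kg glucose challenge.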

Rattus norvegicus [9] = experiment: Antidiabetic activity in diabetic Zucker fatty rat model assessed as reduction of blood glucose level at 3 mg/kg, po administered 30 mins prior to glucose challenge by oral glucose tolerance test relative to sitagliptin; type: functional
[10] = Clearance in F344 rat at 2 mg/kg, iv; type: ADME, organism-based; set-up: dose 2 mg/kg, route intravenous; details: in vivo; how it was run: as §3
[11] = AUC in diabetic Zucker fatty rat model measured during OGTT at 3 mg/kg, po administered 30 mins prior to glucose challenge; type: ADME, organism-based; set-up: dose 3 mg/kg, route oral; details: in vivo; how it was run: as §2
Rattus norvegicus [12] = experiment: Antidiabetic activity in po dosed diabetic Zucker fatty rat model assessed as reduction of blood glucose level administered 30 mins prior to glucose challenge by oral glucose tolerance test; type: functional, organism-based
How it was run: (§5)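 Nine-week-old Zucker fatty rats fasted overnight; vehicle or compound given orally (1–10 mg/kg) 30 min before oral glucose load of 2 g/kg; blood sampled for plasma glucose and insulin; mean ± S.E., n = 6.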

Rattus norvegicus [13] = experiment: Antidiabetic activity in diabetic Zucker fatty rat model assessed as increase in insulin level measured during OGTT at 1 to 10 mg/kg, po administered 30 mins prior to glucose challenge; type: functional, organism-based; how it was run: as §5
[14] = Cmax in F344 rat at 3 mg/kg, po; type: ADME, organism-based; set-up: dose 3 mg/kg, route oral; details: in vivo
How it was run: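 F344 rats, single oral dose of 3 mg/kg, plasma pharmacokinetic parameters determined.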

[15] = Cmax in diabetic Zucker fatty rat model measured during OGTT at 3 mg/kg, po administered 30 mins prior to glucose challenge; type: ADME, organism-based; set-up: dose 3 mg/kg, route oral; details: in vivo; how it was run: as §4
[16] = Oral bioavailability in F344 rat at 3 mg/kg; type: ADME, organism-based; details: in vivo
How it was run: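 F344 rats. Bioavailability from an iv dose of 2 mg/kg paired with an oral dose of 3 mg/kg.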

[17] = Cmax in diabetic Zucker fatty rat model measured during OGTT at 1 mg/kg, po administered 30 mins prior to glucose challenge; type: ADME, organism-based; set-up: dose 1 mg/kg, route oral; details: in vivo; how it was run: as §4
[18] = AUC in diabetic Zucker fatty rat model measured during OGTT at 1 mg/kg, po administered 30 mins prior to glucose challenge; type: ADME, organism-based; set-up: dose 1 mg/kg, route oral; details: in vivo; how it was run: as §2
Rattus norvegicus [19] = experiment: Antidiabetic activity in diabetic Zucker fatty rat model assessed as reduction of blood glucose level at 10 mg/kg, po administered 30 mins prior to glucose challenge by oral glucose tolerance test; type: functional, organism-based; set-up: dose 10 mg/kg; how it was run: as §5
[20] = Cmax in F344 rat at 10 mg/kg, po; type: ADME, organism-based; set-up: dose 10 mg/kg, route oral; details: in vivo
How it was run: (§6)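 F344 rats; single dose given iv at 10 mg/kg or orally at 10 mg/kg (some compounds iv 2 mg/kg and po 3 mg/kg); plasma drug levels used to derive pharmacokinetic parameters.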

[21] = Oral bioavailability in F344 rat at 10 mg/kg; type: ADME, organism-based; details: in vivo; how it was run: as §6
[22] = Volume of distribution at steady state in F344 rat at 10 mg/kg, iv; type: ADME, organism-based; set-up: dose 10 mg/kg, route intravenous; details: in vivo, read-out: Vdss; how it was run: as §6
[23] = Clearance in F344 rat at 10 mg/kg, iv; type: ADME, organism-based; set-up: dose 10 mg/kg, route intravenous; details: in vivo; how it was run: as §6
[24] = Half life in F344 rat at 10 mg/kg, iv; type: ADME, organism-based; set-up: dose 10 mg/kg, route intravenous; details: in vivo; how it was run: as §6
[25] = AUC in F344 rat at 10 mg/kg, po; type: ADME, organism-based; set-up: dose 10 mg/kg, route oral; details: plasma; how it was run: as §6
[26] = Oral bioavailability in F344 rat; type: ADME, organism-based; details: in vivo; how it was run: as §6

Sequence of Free fatty acid receptor 1 (Rattus norvegicus, UniProt Q8K3T4) (Q8K3T4 whole entry): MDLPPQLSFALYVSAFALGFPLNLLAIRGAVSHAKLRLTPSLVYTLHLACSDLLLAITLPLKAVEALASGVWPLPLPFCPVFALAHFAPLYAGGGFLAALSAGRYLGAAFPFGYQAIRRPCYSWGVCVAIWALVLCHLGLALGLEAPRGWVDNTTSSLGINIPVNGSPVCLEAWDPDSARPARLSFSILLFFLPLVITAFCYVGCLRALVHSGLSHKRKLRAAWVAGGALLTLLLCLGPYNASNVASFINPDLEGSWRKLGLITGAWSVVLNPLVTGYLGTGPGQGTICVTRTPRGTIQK
Sequence of Free fatty acid receptor 1 (Homo sapiens, UniProt O14842) (O14842 whole entry): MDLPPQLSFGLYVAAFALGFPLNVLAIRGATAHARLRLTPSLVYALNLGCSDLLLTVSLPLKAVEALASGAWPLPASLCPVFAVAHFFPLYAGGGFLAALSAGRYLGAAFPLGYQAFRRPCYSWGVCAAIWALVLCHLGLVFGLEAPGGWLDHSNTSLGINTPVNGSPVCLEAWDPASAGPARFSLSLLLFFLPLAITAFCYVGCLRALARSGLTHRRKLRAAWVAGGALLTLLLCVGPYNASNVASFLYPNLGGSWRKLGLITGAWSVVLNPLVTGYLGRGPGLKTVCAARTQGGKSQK

SMILES | EC50 [1] [nM] | logD [2] | EC50 [3] [nM] | further results
Cc1cccc(C)c1-c1cccc(COc2ccc(CCC(=O)O)s2)c1 | 840 | > 2.4 | 52 | 
Cc1cccc(C)c1-c1cccc(COc2ccc(CCC(=O)O)nn2)c1 | 310 |  | 420 | 
Cc1cccc(C)c1-c1cccc(COc2ncc(CCC(=O)O)cn2)c1 | 1400 | 2 | 130 | 
Cc1cc(CCC(=O)O)cnc1OCc1cccc(-c2c(C)cccc2C)c1 | 9100 |  | 2500 | 
Cc1cccc(C)c1-c1cccc(COc2cnc(CCC(=O)O)cn2)c1 | 16 | 2.5 | 3.8 | 
CCOC(CC(=O)O)c1ccc(OCc2cccc(-c3c(C)cccc3C)c2)nc1 (configuration not stated) | 130 | 2.8 | 14 | inhibition (Homo sapiens): 66%
CCOC(CC(=O)O)c1ccc(OCc2ccccc2C)cc1 (configuration not stated) | 79 | 1.2 | 20 | Activity (MIN6): Dose-dependent effect; AUC [4]: 5300 ng·h/mL; AUC at 0.5 h [5]: 78000 ng·h/mL; Vd [6]: 0.16 L/kg; half-life [7]: 22.2 min; Cmax [8]: 51 µg/mL; fold change (FC) (Rattus norvegicus [9]): 3; clearance [10]: 6.17 mL/min/kg; AUC at 0.5 h [11]: 19000 ng·h/mL; Activity (Rattus norvegicus [12]): Dose-dependent effect; Activity (Rattus norvegicus [13]): Active; Cmax [14]: 3300 ng/mL; Cmax [15]: 14000 ng/mL; bioavailability [16]: 64%; Cmax [17]: 4100 ng/mL; AUC at 0.5 h [18]: 4800 ng·h/mL; inhibition (Homo sapiens): 6%
N[C@@H](CC(=O)N1CCn2c(nnc2C(F)(F)F)C1)Cc1cc(F)c(F)cc1F |  |  |  | Activity (Rattus norvegicus [19]): Active
COC(Cc1ccc(OCc2cccc(-c3c(C)cccc3C)c2)nc1)C(=O)O (configuration not stated) | > 10000 |  | 120 | 
Cc1cc(OCc2cccc(-c3c(C)cccc3C)c2)ncc1CCC(=O)O | 130 |  | 9.3 | 
Cc1cccc(C)c1-c1cccc(COc2ccc(CC(F)C(=O)O)cn2)c1 (configuration not stated) | 250 |  | 8.6 | inhibition (Homo sapiens): 58%
CCOC(CC(=O)O)c1ccc(OCc2ccc(C)cc2)cc1 (configuration not stated) | 290 |  | 370 | 

Continued by falling EC50 [1], values first:

EC50 [1] [nM] | logD [2] | EC50 [3] [nM] | SMILES | further results
2100 |  | 65 | Cc1cccc(C)c1-c1cccc(COc2ccc(CC(C)C(=O)O)cn2)c1 (configuration not stated) | 
1100 |  | 81 | Cc1cccc(C)c1-c1cccc(COc2ccc(CCC(=O)O)c(C)n2)c1 | 
760 | 0.7 | 230 | CCOC(CC(=O)O)c1ccc(OCc2ccccc2)nc1 (configuration not stated) | inhibition (Homo sapiens): 1%
540 |  | 65 | Cc1cccc(C)c1-c1cccc(COc2ncc(CCC(=O)O)s2)c1 | 
320 | 3.3 | 10 | Cc1cccc(C)c1-c1cccc(COc2ccc(C(C)CC(=O)O)cn2)c1 (configuration not stated) | inhibition (Homo sapiens): 39%
210 | 2.4 | 71 | Cc1cccc(C)c1-c1cccc(COc2ccc(CCC(=O)O)nc2)c1 | 
190 |  | 49 | Cc1cccc(C)c1-c1cccc(COc2cc3c(cn2)C(CC(=O)O)OC3)c1 (configuration not stated) | 
99 |  | 13 | O=C(O)CCc1ccc(NCc2cccc(Oc3ccccc3)c2)cc1 [GW9508] | 
96 |  | 18 | Cc1cccc(C)c1-c1cccc(COc2ccc(C(F)CC(=O)O)cn2)c1 (configuration not stated) | inhibition (Homo sapiens): 91%
78 |  | 35 | CCOC(CC(=O)O)c1ccc(OCc2cccc(C)c2)cc1 (configuration not stated) | 
38 | 3 | 3.5 | Cc1cccc(C)c1-c1cccc(COc2ccc(CCC(=O)O)cn2)c1 | Cmax [20]: 3500 ng/mL; bioavailability [21]: 24%; Vd [22]: 0.22 L/kg; clearance [23]: 20 mL/min/kg; half-life [24]: 14.4 min; AUC [25]: 2000 ng·h/mL
18 | > 3.3 | 6.7 | Cc1cccc(C)c1-c1cccc(COc2ccc(CCC(=O)O)cc2)c1 | bioavailability [26]: 0.9%; inhibition (Homo sapiens): 58%
